Data reported in ChEMBL document CHEMBL5303300, “EUbOPEN Chemogenomics Library - Multiplex” (2023).
Several values for one entry are separate records, joined by “and”; a condition that tells them apart may be missing. Equal entries are not always repeated.

Test system: Fibroblast
Experiment: Multiplex assay against human fibroblast
Type: toxicity, cell-based
Details: number of replicates 2
How it was run: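 With compound added, live cells were imaged on a CQ1 microscope at 37°C and 5% CO2; staining with Hoechst33342, BioTracker Green Microtubule Cytoskeleton Dye, MitoTracker Red and Annexin V Alexa Fluor 680 had been done at seeding. The CellPathfinder machine-learning gating scheme split cells into Hoechst high-intensity objects or normal cells, normal cells into healthy, pyknosed or fragmented nuclei, and pyknosed cells into mitotic or apoptotic. The tubulin, mitochondrial-mass and membrane-permeability phenotypes are per cents of healthy-nucleus cells.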

[1] = 12 h, 1 µM, compound concentration 1 uM
[2] = 12 h, 10 µM, compound concentration 10 uM
[3] = 24 h, 1 µM, compound concentration 1 uM
[4] = 24 h, 10 µM, compound concentration 10 uM
[5] = 48 h, 1 µM, compound concentration 1 uM
[6] = 48 h, 10 µM, compound concentration 10 uM

SMILES: COc1ccc(F)c(F)c1C(=O)c1cnc(NC2CCN(S(C)(=O)=O)CC2)nc1N [RG-547]
- Population Apoptotic (%) [1]: 48% and 56%
- Population Fragmented Nuclei (%) [1]: 5% and 8%
- Population Healthy Nuclei (%) [1]: 78% and 70%
- Population Hoechst High Intensity Objects (%) [1]: 0%
- Population Membrane Permeable-Phenotype (%) [1]: 2% and 5%
- Population Mitochondria Different-Phenotype (%) [1]: 0%
- Population Mitotic Cells (%) [1]: 51% and 43%
- Population Normal (%) [1]: 100%
- Population Pyknosed Nuclei (%) [1]: 15% and 20%
- Population Tubulin-Different-Phenotype (%) [1]: 2% and 9%
- Total Cell Count [1]: 173 and 188
- Population Apoptotic (%) [2]: 50% and 56%
- Population Fragmented Nuclei (%) [2]: 13% and 12%
- Population Healthy Nuclei (%) [2]: 73% and 72%
- Population Hoechst High Intensity Objects (%) [2]: 0%
- Population Membrane Permeable-Phenotype (%) [2]: 7% and 5%
- Population Mitochondria Different-Phenotype (%) [2]: 3% and 2%
- Population Mitotic Cells (%) [2]: 50% and 43%
- Population Normal (%) [2]: 99% and 100%
- Population Pyknosed Nuclei (%) [2]: 13% and 15%
- Population Tubulin-Different-Phenotype (%) [2]: 30% and 17%
- Total Cell Count [2]: 192 and 209
- Population Apoptotic (%) [3]: 57% and 67%
- Population Fragmented Nuclei (%) [3]: 9% and 10%
- Population Healthy Nuclei (%) [3]: 77% and 69%
- Population Hoechst High Intensity Objects (%) [3]: 0%
- Population Membrane Permeable-Phenotype (%) [3]: 4% and 5%
- Population Mitochondria Different-Phenotype (%) [3]: 1% and 0%
- Population Mitotic Cells (%) [3]: 42% and 32%
- Population Normal (%) [3]: 100%
- Population Pyknosed Nuclei (%) [3]: 13% and 20%
- Population Tubulin-Different-Phenotype (%) [3]: 7%
- Total Cell Count [3]: 196 and 184
- Population Apoptotic (%) [4]: 61% and 75%
- Population Fragmented Nuclei (%) [4]: 9% and 11%
- Population Healthy Nuclei (%) [4]: 72% and 74%
- Population Hoechst High Intensity Objects (%) [4]: 0%
- Population Membrane Permeable-Phenotype (%) [4]: 7% and 5%
- Population Mitochondria Different-Phenotype (%) [4]: 6% and 4%
- Population Mitotic Cells (%) [4]: 38% and 25%
- Population Normal (%) [4]: 100%
- Population Pyknosed Nuclei (%) [4]: 18% and 13%
- Population Tubulin-Different-Phenotype (%) [4]: 35% and 26%
- Total Cell Count [4]: 194 and 201
- Population Apoptotic (%) [5]: 44% and 71%
- Population Fragmented Nuclei (%) [5]: 20% and 11%
- Population Healthy Nuclei (%) [5]: 44% and 70%
- Population Hoechst High Intensity Objects (%) [5]: 3% and 0%
- Population Mitochondria Different-Phenotype (%) [5]: 9% and 0%
- Population Mitotic Cells (%) [5]: 55% and 28%
- Population Normal (%) [5]: 96% and 100%
- Population Pyknosed Nuclei (%) [5]: 36% and 17%
- Population Apoptotic (%) [6]: 84% and 68%
- Population Fragmented Nuclei (%) [6]: 8% and 11%
- Population Healthy Nuclei (%) [6]: 62%
- Population Hoechst High Intensity Objects (%) [6]: 0%
- Population Membrane Permeable-Phenotype (%) [6]: 17% and 18%
- Population Mitochondria Different-Phenotype (%) [6]: 2% and 6%
- Population Mitotic Cells (%) [6]: 15% and 31%
- Population Normal (%) [6]: 100%
- Population Pyknosed Nuclei (%) [6]: 28% and 25%
- Population Tubulin-Different-Phenotype (%) [6]: 43% and 38%
- Total Cell Count [6]: 179 and 184

SMILES: CN(C)CCCNc1ccnc(Nc2cccc(Cl)c2)n1
- Population Apoptotic (%) [1]: 13% and 30%
- Population Fragmented Nuclei (%) [1]: 9% and 15%
- Population Healthy Nuclei (%) [1]: 76% and 67%
- Population Hoechst High Intensity Objects (%) [1]: 0%
- Population Membrane Permeable-Phenotype (%) [1]: 4%
- Population Mitochondria Different-Phenotype (%) [1]: 1%
- Population Mitotic Cells (%) [1]: 86% and 70%
- Population Normal (%) [1]: 99% and 100%
- Population Pyknosed Nuclei (%) [1]: 14% and 16%
- Population Tubulin-Different-Phenotype (%) [1]: 14% and 10%
- Total Cell Count [1]: 249 and 301
- Population Apoptotic (%) [2]: 36% and 44%
- Population Fragmented Nuclei (%) [2]: 23% and 18%
- Population Healthy Nuclei (%) [2]: 65% and 70%
- Population Hoechst High Intensity Objects (%) [2]: 0%
- Population Membrane Permeable-Phenotype (%) [2]: 6% and 3%
- Population Mitochondria Different-Phenotype (%) [2]: 2% and 1%
- Population Mitotic Cells (%) [2]: 63% and 55%
- Population Normal (%) [2]: 99%
- Population Pyknosed Nuclei (%) [2]: 10% and 11%
- Population Tubulin-Different-Phenotype (%) [2]: 32% and 19%
- Total Cell Count [2]: 277 and 316
- Population Apoptotic (%) [3]: 35% and 40%
- Population Fragmented Nuclei (%) [3]: 13% and 19%
- Population Healthy Nuclei (%) [3]: 73% and 66%
- Population Hoechst High Intensity Objects (%) [3]: 0%
- Population Membrane Permeable-Phenotype (%) [3]: 4%
- Population Mitochondria Different-Phenotype (%) [3]: 0% and 2%
- Population Mitotic Cells (%) [3]: 64% and 59%
- Population Normal (%) [3]: 100% and 99%
- Population Pyknosed Nuclei (%) [3]: 13% and 14%
- Population Tubulin-Different-Phenotype (%) [3]: 14% and 13%
- Total Cell Count [3]: 284 and 321
- Population Apoptotic (%) [4]: 30% and 31%
- Population Fragmented Nuclei (%) [4]: 18% and 13%
- Population Healthy Nuclei (%) [4]: 61% and 66%
- Population Hoechst High Intensity Objects (%) [4]: 1% and 2%
- Population Membrane Permeable-Phenotype (%) [4]: 4% and 3%
- Population Mitochondria Different-Phenotype (%) [4]: 3% and 0%
- Population Mitotic Cells (%) [4]: 69% and 68%
- Population Normal (%) [4]: 98% and 97%
- Population Pyknosed Nuclei (%) [4]: 20% and 19%
- Population Tubulin-Different-Phenotype (%) [4]: 32% and 17%
- Total Cell Count [4]: 319 and 392
- Population Apoptotic (%) [5]: 56% and 66%
- Population Fragmented Nuclei (%) [5]: 18% and 25%
- Population Healthy Nuclei (%) [5]: 70% and 65%
- Population Hoechst High Intensity Objects (%) [5]: 0%
- Population Membrane Permeable-Phenotype (%) [5]: 3% and 1%
- Population Mitochondria Different-Phenotype (%) [5]: 0%
- Population Mitotic Cells (%) [5]: 43% and 33%
- Population Normal (%) [5]: 99%
- Population Pyknosed Nuclei (%) [5]: 10% and 9%
- Population Tubulin-Different-Phenotype (%) [5]: 12% and 5%
- Total Cell Count [5]: 314 and 360
- Population Apoptotic (%) [6]: 22% and 29%
- Population Fragmented Nuclei (%) [6]: 17% and 16%
- Population Healthy Nuclei (%) [6]: 66% and 70%
- Population Hoechst High Intensity Objects (%) [6]: 6%
- Population Membrane Permeable-Phenotype (%) [6]: 3% and 2%
- Population Mitochondria Different-Phenotype (%) [6]: 2% and 0%
- Population Mitotic Cells (%) [6]: 77% and 70%
- Population Normal (%) [6]: 93%
- Population Pyknosed Nuclei (%) [6]: 16% and 13%
- Population Tubulin-Different-Phenotype (%) [6]: 33% and 16%
- Total Cell Count [6]: 391 and 463

SMILES: COc1ccncc1C(=O)NC(=O)Nc1ccc(-c2ccccc2)c(C(F)(F)F)c1
- Population Apoptotic (%) [1]: 43% and 32%
- Population Fragmented Nuclei (%) [1]: 7% and 12%
- Population Healthy Nuclei (%) [1]: 73% and 71%
- Population Hoechst High Intensity Objects (%) [1]: 0%
- Population Membrane Permeable-Phenotype (%) [1]: 5% and 3%
- Population Mitochondria Different-Phenotype (%) [1]: 1% and 2%
- Population Mitotic Cells (%) [1]: 56% and 67%
- Population Normal (%) [1]: 99% and 100%
- Population Pyknosed Nuclei (%) [1]: 19% and 15%
- Population Tubulin-Different-Phenotype (%) [1]: 6% and 5%
- Total Cell Count [1]: 158 and 217
- Population Apoptotic (%) [2]: 38% and 50%
- Population Fragmented Nuclei (%) [2]: 8% and 16%
- Population Healthy Nuclei (%) [2]: 69%
- Population Hoechst High Intensity Objects (%) [2]: 0%
- Population Membrane Permeable-Phenotype (%) [2]: 9% and 5%
- Population Mitochondria Different-Phenotype (%) [2]: 2%
- Population Mitotic Cells (%) [2]: 61% and 50%
- Population Normal (%) [2]: 100%
- Population Pyknosed Nuclei (%) [2]: 22% and 13%
- Population Tubulin-Different-Phenotype (%) [2]: 22% and 16%
- Total Cell Count [2]: 213 and 202
- Population Apoptotic (%) [3]: 59% and 44%
- Population Fragmented Nuclei (%) [3]: 19% and 15%
- Population Healthy Nuclei (%) [3]: 61% and 68%
- Population Hoechst High Intensity Objects (%) [3]: 0%
- Population Membrane Permeable-Phenotype (%) [3]: 4% and 6%
- Population Mitochondria Different-Phenotype (%) [3]: 1% and 2%
- Population Mitotic Cells (%) [3]: 40% and 55%
- Population Normal (%) [3]: 100%
- Population Pyknosed Nuclei (%) [3]: 19% and 16%
- Population Tubulin-Different-Phenotype (%) [3]: 12% and 10%
- Total Cell Count [3]: 189 and 219
- Population Apoptotic (%) [4]: 46% and 65%
- Population Fragmented Nuclei (%) [4]: 10% and 18%
- Population Healthy Nuclei (%) [4]: 66% and 70%
- Population Hoechst High Intensity Objects (%) [4]: 0%
- Population Membrane Permeable-Phenotype (%) [4]: 6% and 4%
- Population Mitochondria Different-Phenotype (%) [4]: 0% and 2%
- Population Mitotic Cells (%) [4]: 53% and 34%
- Population Normal (%) [4]: 100%
- Population Pyknosed Nuclei (%) [4]: 22% and 11%
- Population Tubulin-Different-Phenotype (%) [4]: 19% and 12%
- Total Cell Count [4]: 215 and 203
- Population Apoptotic (%) [5]: 75% and 63%
- Population Fragmented Nuclei (%) [5]: 13% and 16%
- Population Healthy Nuclei (%) [5]: 69% and 74%
- Population Hoechst High Intensity Objects (%) [5]: 0%
- Population Membrane Permeable-Phenotype (%) [5]: 4% and 7%
- Population Mitochondria Different-Phenotype (%) [5]: 0%
- Population Mitotic Cells (%) [5]: 25% and 36%
- Population Normal (%) [5]: 100% and 99%
- Population Pyknosed Nuclei (%) [5]: 16% and 9%
- Population Tubulin-Different-Phenotype (%) [5]: 4% and 6%
- Total Cell Count [5]: 173 and 239
- Population Apoptotic (%) [6]: 66%
- Population Fragmented Nuclei (%) [6]: 9% and 16%
- Population Healthy Nuclei (%) [6]: 79% and 77%
- Population Hoechst High Intensity Objects (%) [6]: 0%
- Population Membrane Permeable-Phenotype (%) [6]: 9% and 1%
- Population Mitochondria Different-Phenotype (%) [6]: 0% and 1%
- Population Mitotic Cells (%) [6]: 33%
- Population Normal (%) [6]: 100%
- Population Pyknosed Nuclei (%) [6]: 10% and 6%
- Population Tubulin-Different-Phenotype (%) [6]: 11% and 4%
- Total Cell Count [6]: 221 and 197
